TAAR1 agonist: human TAAR1 agonism; Q96RJ0; CHO RD-HGA16 TAAR1, Fluo-8 calcium fluorescence; vehicle wells 0%, saturating PEA agonist 100%; activation, % at 3 µM; 360,000 tested, 0.99% active; AID 624467;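 active = activation above the mean activation of all test compounds in the run plus 3 SD, cut at about 38% in these data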
Target sequence (Q96RJ0 whole entry, looked up): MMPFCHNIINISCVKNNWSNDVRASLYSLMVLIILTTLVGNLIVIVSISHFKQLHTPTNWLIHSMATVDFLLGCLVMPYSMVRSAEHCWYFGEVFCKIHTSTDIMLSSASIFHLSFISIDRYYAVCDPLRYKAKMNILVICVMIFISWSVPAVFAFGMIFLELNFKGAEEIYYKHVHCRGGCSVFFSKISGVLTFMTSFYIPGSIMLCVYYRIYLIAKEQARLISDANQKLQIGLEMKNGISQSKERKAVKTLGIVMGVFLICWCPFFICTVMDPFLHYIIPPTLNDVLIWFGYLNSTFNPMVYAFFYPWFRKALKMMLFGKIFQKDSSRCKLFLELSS
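System: CHO-derived RD-HGA16 cells with stable Gα16 and human TAAR1 / Times: 17-24 h plating, Fluo-8 75 min 37 °C, 30 min RT / Technique: calcium-sensitive Fluo-8 signal, excitation 470-495, emission 515-575 nm / Measure: % activation relative to PEA EC100 response / Benchmarks: DMSO and PEA EC100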
OX1R antag-1: antagonists of human orexin 1 receptor (OX1R); O43613; OX1R-expressing cells, FRET antagonist read-out; inhibition, % at 6.6 µM; 330,000 tested, 1.8% active; AID 485270; in the data active = inhibition mostly above about 38%, no sharp cut-off; inactive = mostly below about 40%;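 also: 0% = agonist challenge alone and 100% = reference antagonist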
CHO parental Ca: signal in parental CHO cells, OX1R antagonist counter-screen. AID 463079. inhibition, % at 5.6 µM. 330,000 tested, 0.63% active. parental CHO-K1, ATP-induced calcium, Fluo-8 fluorescence;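 active = inhibition above that plate's mean sample inhibition plus 3 SD, cut at about 26% in these data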;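 also: 0% = ATP-challenged DMSO wells and 100% = DMSO wells without ATP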
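Assay system: parental CHO cells; Read-out basis: percent inhibition of ATP-evoked calcium rise, normalized to controls; Benchmarks: ATP and no-ATP DMSO wells; Compound dosing: single nominal dose of 5.6 µM per compound; Signal: Fluo-8 calcium dye fluorescence; Also added: ATP as calcium-mobilizing challenge; Repeats: singlicate.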
GPR7 antagonist: antagonists of human GPR7 (neuropeptides B/W receptor 1); P48145; GPR7-expressing cells, fluorescence antagonist assay; inhibition, % at 4.4 µM; 290,000 tested, 1.1% active; AID 1861; in the data active = inhibition above about 16%, passing the limit was not always enough;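 also: cells stimulated with the agonist NPW; 0% = agonist with vehicle and 100% = vehicle without agonist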
Target sequence (P48145 whole entry, looked up): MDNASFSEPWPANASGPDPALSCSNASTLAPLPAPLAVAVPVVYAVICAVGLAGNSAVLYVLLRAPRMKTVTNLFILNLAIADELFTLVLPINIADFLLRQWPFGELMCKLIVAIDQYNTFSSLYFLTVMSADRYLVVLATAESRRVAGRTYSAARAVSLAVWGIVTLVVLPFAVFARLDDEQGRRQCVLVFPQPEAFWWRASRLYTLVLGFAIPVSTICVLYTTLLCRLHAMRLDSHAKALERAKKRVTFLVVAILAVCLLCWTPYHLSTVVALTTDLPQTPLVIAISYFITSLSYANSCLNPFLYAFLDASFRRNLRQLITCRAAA
TAAR1 antagonist: antagonists of human TAAR1. Q96RJ0. CHO RD-HGA16 TAAR1, Fluo-8 calcium fluorescence, antagonist. inhibition, % at 3 µM. 360,000 tested, 1.5% active;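 active = inhibition above a per-plate cutoff, the mean inhibition of test compounds on that plate plus 3 SD, cut at about 49% in these data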;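 also: 0% = DMSO plus EC80 beta-PEA response and 100% = DMSO alone without agonist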
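Test system: CHO RD-HGA16 cells bearing hTAAR1 | Reagent: β-PEA, EC80 | Compound dosing: 3 µM, single point | Schedule: Dye loading 75 min at 37 °C, then 30 min room temperature | Signal: Calcium fluorescence with Fluo-8 | Evaluation: Percent inhibition of PEA-evoked calcium signal, max/basal emission ratio | Control set: DMSO-only wells and EC80 β-PEA-stimulated wells | Repeats: Singlicate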
OX1R antag-2: antagonists of human orexin 1 receptor; O43613; CHO/OX1R cells, Fluo-8 calcium fluorescence, orexin A; inhibition, % at 5 µM; 330,000 tested, 0.43% active; AID 434989;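 active = inhibition above its plate's threshold, mean inhibition of all tested compounds on the plate plus 3 SD, cut at about 37% in these data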;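 also: 0% = orexin A challenge wells and 100% = SB-334867-A antagonist wells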
The depositor's hits bear a star; . = no result shown. This is a sample that favours compounds with a hit; in the whole collection about 4.6% have one here.

SMILES | TAAR1 agonist | OX1R antag-1 | CHO parental Ca | GPR7 antagonist | TAAR1 antagonist | OX1R antag-2
Cc1cccc(/C=C/c2nc3ccccc3c(=O)[nH]2)c1 | 1 | 69* | -14 | 0 | 2 | -18
CC(C)(Cc1ccccc1)NC(=O)C(=O)c1cn(CC(=O)N2CCOCC2)c2ccccc12 | 5 | 25 | -9 | -5 | -4 | -18
COc1cc(/C=N/NS(=O)(=O)c2ccc(C)c([N+](=O)[O-])c2)cc([N+](=O)[O-])c1O | 4 | 9 | -8 | -10 | -8 | 2
CC(=O)OC[C@@H]1CN(Cc2cccc(C(F)(F)F)c2)C[C@H](n2cnc3c(NCc4ccco4)ncnc32)O1 | 9 | . | . | . | 56* | .
COc1ccc(NC(=O)COC(=O)c2c3c(nc4ccccc24)CCCC3)cc1 | 16 | 14 | -12 | 13 | 48 | -14
Cc1cccc(C)c1NC(=O)COC(=O)CCc1c[nH]c2ccccc12 | 9 | 7 | -11 | . | 11 | 16
CCC/C=C/c1ccc(CN2C(CC(C)C)C(=O)N(Cc3cn(CCC4OCCCO4)nn3)CCS2(=O)=O)cc1 (stereo not drawn) | 2 | . | . | . | 5 | .
O=C(Cn1cc([N+](=O)[O-])cn1)N1CCN(Cc2ccc3c(c2)OCO3)CC1 | 0 | -1 | -5 | -4 | 1 | -11
Cc1ccc(/C(C#N)=C\c2ccc(N3CCOCC3)o2)cc1 | 14 | 8 | -11 | 5 | 24 | -22
CCOC(=O)c1c(CSc2ccc(CC)cc2)oc2ccc(O)c(CN(C)C)c12 | 29 | -11 | 67* | 28 | 14 | 36
Cc1ccc(C)c(C(=O)COC(=O)c2nn(C)c(=O)c3ccccc23)c1 | 6 | 33* | -27 | . | 41 | -1
Cc1c(NC(=O)CCCN2C(=O)c3cccc4cccc(c34)C2=O)c(=O)n(-c2ccccc2)n1C | 2 | 42* | -5 | -9 | 7 | -13
CN(CC(=O)Nc1ccccc1Br)C(=O)CNC(=O)c1ccco1 | 4 | 11 | 13 | . | -24 | -1
Cc1cc(NC(=O)CCC(=O)N(Cc2ccco2)C(C(=O)NC2CCCC2)c2ccccc2C)no1 (stereo not drawn) | 14 | 44 | -19 | -13 | 8 | -7
CN(C)c1ncnc2sc(-c3ccccc3)cc12 | 1 | 64* | -16 | -12 | -8 | -23
CC1CN(CCOCCOc2ccccc2-c2ccccc2)CC(C)O1 (stereo not drawn) | 1 | -5 | -25 | -12 | -16 | -39
Cc1ccc(CNC(=O)Cn2nnc(C(=O)Nc3cccc(C)c3C)c2N)cc1 | 3 | 21 | -3 | 8 | -17 | -6
O=C(COC(=O)CN1C(=O)NC2(CCCC2)C1=O)Nc1ccc(C(F)(F)F)cc1[N+](=O)[O-] | 10 | 41* | -5 | . | 29 | -18
Fc1ccc2[nH]c3c(N4CCc5ccccc5C4)ncnc3c2c1 | 6 | 56* | 65* | 11 | 42 | 11
O=C1C2C3C=CC(C4CC34)C2C(=O)N1/N=C/c1ccc(-c2ccc(Cl)cc2[N+](=O)[O-])o1 (stereo not drawn) | 12 | 24 | -4 | -9 | 52* | -9
CC(NS(=O)(=O)OCC(Cl)(Cl)Cl)c1ccc(C(C)(C)C)cc1 (stereo not drawn) | 9 | 50 | 64* | -9 | 52* | 42
COc1ccccc1C(=O)OCC#CCSc1nnc(-c2cccc3ccccc23)o1 | 11 | 49* | -11 | . | 31 | 18
O=C1C=C(N(CCO)Cc2ccccc2)c2ccccc2C1=O | . | . | . | -8 | . | .
COc1cccc(NC(=O)CCC(=O)Nc2cccc(OC)c2)c1 | 1 | 15 | 6 | -6 | 14 | -8
COc1ccc(Cl)c2sc(NC(=O)C3=COCCO3)nc12 | 10 | 21 | -15 | . | -17 | -14
SMILES | TAAR1 agonist | OX1R antag-1 | CHO parental Ca | GPR7 antagonist | TAAR1 antagonist | OX1R antag-2
Cn1c(CSCc2ccc(Cl)c(Cl)c2)nnc1SCC(=O)Nc1nccs1 | 40* | 33 | -7 | 10 | 62* | 1
O=C(O)C1c2ccccc2C(=O)N(Cc2ccc(F)cc2)C1c1ccncc1 (stereo not drawn) | 0 | 2 | -8 | -11 | -12 | -5
Cc1nnc(N/N=C/c2c(Cl)cccc2Cl)n1N | 0 | 61* | -5 | -2 | 3 | -15
Cc1cc(NC(=O)c2ccc(C)c([N+](=O)[O-])c2)no1 | 8 | 29 | 0 | 5 | -8 | -5
CCOC(=O)c1c(-c2ccccc2)csc1NC(=O)c1cc(-c2ccccc2OC)on1 | 0 | 8 | 11 | . | -4 | 2
COc1ccc(-n2nc([N+](=O)[O-])c(=NCCc3ccc(Cl)cc3)n2O)cc1 | 1 | 19 | -24 | 10 | 15 | -15
O=C(Nc1ccccc1)c1nc[nH]c1C(=O)NCc1ccccc1 | 4 | 10 | 3 | . | -24 | -15
Cc1ccc(NC(=O)CSc2nc3nc(C)c(Br)cc3[nH]2)cc1F | 12 | 45* | -17 | -10 | -29 | -4
Cc1cccn2c(CNCCc3ccco3)c(C(=O)N3CCOCC3)nc12 | 43* | . | . | -3 | 18 | .
COc1ccc(C(=O)NCc2cnn(C)c2C)cc1OC1CCN(C(C)C)CC1 | 0 | 11 | -2 | -3 | -8 | -2
Cc1cc(NC(=O)CCC(=O)N(c2ccccc2F)C(C(=O)NC2CCCC2)c2ccccc2)no1 (stereo not drawn) | 8 | 35 | -19 | 7 | 11 | -10
COc1cc2c(cc1OC)C(Cc1ccc(O)c(Oc3ccc(C[C@H]4c5cc(OC)c(OC)cc5CCN4C)cc3)c1)N(C)CC2 (stereo partly drawn) | . | 10 | -19 | . | . | -11
CCOC1=NC(=C(c2ccccc2)c2ccccc2)OC1=O | 3 | . | . | . | -17 | .
CC(=O)N1CC(C)Sc2ccc(S(=O)(=O)NCCc3ccccc3)cc21 (stereo not drawn) | 44* | 26 | -6 | -1 | 33 | -23
Cc1cc2oc(=O)cc(CN3CCN(Cc4ccc5c(c4)OCO5)CC3)c2cc1C | 7 | 19 | 100* | -15 | 21 | -28
CCOC(=O)c1c(CSc2ccccc2)oc2ccc(O)cc12 | -1 | 24 | 26* | -7 | 10 | -1
O=C1N=c2ccccc2=C1c1sc(Nc2cccc(O)c2)nc1O | 4 | 54* | -9 | 19 | 42 | 1
N#CCCn1cc(/C=N/O)c(-c2ccc(Cl)cc2)n1 | 3 | 2 | -13 | 4 | 14 | 10
O=C(c1ccc([N+](=O)[O-])cc1)N(c1ccccn1)c1ccccn1 | 4 | 74* | 1 | 2 | -9 | -11

Assay outcomes as filed in PubChem BioAssay.
